Test results reported in ChEMBL document CHEMBL1137710, “Synthesis and in vitro antitumor activity of new quinoxaline derivatives” (2009).

Legend:
Assay type in all cases: functional
IGROV-1 = assay: Growth inhibition of human IGROV1 cells after 48 hrs by sulforhodamine B assay; settings: IGROV-1, 48 h
Procedure, shortened: (§1)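 NCI 60-human-tumor-cell-line panel, with compounds tested over a 5-log dose range. Values are taken from dose-response curves as log10 molar concentrations: GI50 is 50% net growth inhibition, TGI is total growth inhibition, and LC50 is 50% net cell death.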

K562 = assay: Growth inhibition of human K562 cells after 48 hrs by sulforhodamine B assay; settings: K562, 48 h; procedure, shortened: as §1
NCI-H460 = assay: Anticancer activity against human NCI-H460 cells assessed as cell growth at 100 uM after 48 hrs by sulforhodamine B assay; settings: NCI-H460, 48 h, read-out: Activity
NCI-H522 = assay: Growth inhibition of human NCI-H522 cells after 48 hrs by sulforhodamine B assay; settings: NCI-H522, 48 h; procedure, shortened: as §1
OVCAR-4 = assay: Growth inhibition of human OVCAR4 cells after 48 hrs by sulforhodamine B assay; settings: OVCAR-4, 48 h; procedure, shortened: as §1
DU-145 = assay: Growth inhibition of human DU145 cells after 48 hrs by sulforhodamine B assay; settings: DU-145, 48 h; procedure, shortened: as §1
TK-10 = assay: Growth inhibition of human TK10 cells after 48 hrs by sulforhodamine B assay; settings: TK-10, 48 h
Procedure, shortened: (§2)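 Run in the NCI 60-human-tumour-cell-line panel, tested over a 5-log dose range. Dose–response curves gave three values per cell line, each as a log10 molar concentration: GI50 (50% inhibition of net cell growth), TGI (total inhibition of net growth) and LC50 (50% net cell death). The mean graph midpoint is the arithmetic mean over all lines, with insensitive lines entered at the highest concentration tested.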

A549 = assay: Growth inhibition of human A549 cells after 48 hrs by sulforhodamine B assay; settings: A549, 48 h; procedure, shortened: as §1
SF-295 = assay: Growth inhibition of human SF295 cells after 48 hrs by sulforhodamine B assay; settings: SF-295, 48 h; procedure, shortened: as §1
HCT-116 = assay: Growth inhibition of human HCT116 cells after 48 hrs by sulforhodamine B assay; settings: HCT-116, 48 h; procedure, shortened: as §1
CAKI-1 = assay: Growth inhibition of human Caki1 cells after 48 hrs by sulforhodamine B assay; settings: CAKI-1, 48 h; procedure, shortened: as §1
OVCAR-8 = assay: Growth inhibition of human OVCAR8 cells after 48 hrs by sulforhodamine B assay; settings: OVCAR-8, 48 h; procedure, shortened: as §1
PC-3 = assay: Growth inhibition of human PC3 cells after 48 hrs by sulforhodamine B assay; settings: PC-3, 48 h; procedure, shortened: as §1
M14 = assay: Growth inhibition of human M14 cells after 48 hrs by sulforhodamine B assay; settings: M14, 48 h; procedure, shortened: as §1
SF-268 = assay: Growth inhibition of human SF268 cells after 48 hrs by sulforhodamine B assay; settings: SF-268, 48 h; procedure, shortened: as §1
[1] = Growth inhibition of human Hs 578T cells after 48 hrs by sulforhodamine B assay; procedure, shortened: as §1
SK-MEL-5 = assay: Growth inhibition of human SK-MEL-5 cells after 48 hrs by sulforhodamine B assay; settings: SK-MEL-5, 48 h; procedure, shortened: as §1
LOX IMVI = assay: Growth inhibition of human LOXIMVI cells after 48 hrs by sulforhodamine B assay; procedure, shortened: as §1
OVCAR-5 = assay: Growth inhibition of human OVCAR5 cells after 48 hrs by sulforhodamine B assay; settings: OVCAR-5, 48 h; procedure, shortened: as §1
COLO 205 = assay: Growth inhibition of human COLO205 cells after 48 hrs by sulforhodamine B assay; settings: COLO 205, 48 h; procedure, shortened: as §1
MDA-MB-435 = assay: Growth inhibition of human MDA-MB-435 cells after 48 hrs by sulforhodamine B assay; settings: MDA-MB-435, 48 h; procedure, shortened: as §1
786-0 = assay: Growth inhibition of human 786-0 cells after 48 hrs by sulforhodamine B assay; settings: 786-0, 48 h; procedure, shortened: as §1
SK-MEL-28 = assay: Growth inhibition of human SK-MEL-28 cells after 48 hrs by sulforhodamine B assay; settings: SK-MEL-28, 48 h; procedure, shortened: as §1
U-251 = assay: Growth inhibition of human U251 cells after 48 hrs by sulforhodamine B assay; settings: U-251, 48 h; procedure, shortened: as §2
RXF 393 = assay: Growth inhibition of human RXF393 cells after 48 hrs by sulforhodamine B assay; settings: RXF 393, 48 h; procedure, shortened: as §1
SW-620 = assay: Growth inhibition of human SW620 cells after 48 hrs by sulforhodamine B assay; settings: SW-620, 48 h; procedure, shortened: as §2
MCF7 = assay: Anticancer activity against human MCF7 cells assessed as cell growth at 100 uM after 48 hrs by sulforhodamine B assay; settings: MCF7, 48 h, read-out: Activity
MDA-MB-231 = assay: Growth inhibition of human MDA-MB-231 cells after 48 hrs by sulforhodamine B assay; settings: MDA-MB-231, 48 h; procedure, shortened: as §1
NCI/ADR-RES = assay: Growth inhibition of human NCI/ADR-RES cells after 48 hrs by sulforhodamine B assay; procedure, shortened: as §1
NCI-H322M = assay: Growth inhibition of human NCI-H322M cells after 48 hrs by sulforhodamine B assay; procedure, shortened: as §1
[2] = read-out: pLC50 (the source's name) (converted)

COc1cc(CNc2nc3cc(N)cc(N)c3nc2-c2ccccc2)cc(OC)c1
GI50 (IGROV-1): 8.71 µM
CC50 (IGROV-1; [2]): > 100 µM
TGI (IGROV-1; read-out: pTGI (converted)): 56.2 µM
GI50 (K562): 3.63 µM
LC50 (K562): > 100 µM
TGI (K562; read-out: pTGI (converted)): 9.33 µM
growth at 100 µM (NCI-H460): -1%
GI50 (NCI-H522): 2.88 µM
LC50 (NCI-H522): > 100 µM
TGI (NCI-H522; read-out: pTGI (converted)): 22.9 µM
GI50 (OVCAR-4): 0.0141 µM
CC50 (OVCAR-4; [2]): 3.24 µM
TGI (OVCAR-4; read-out: pTGI (converted)): 0.977 µM
GI50 (DU-145): 29.5 µM
CC50 (DU-145; [2]): > 100 µM
TGI (DU-145; read-out: pTGI (converted)): > 100 µM
GI50 (TK-10): 24.5 µM
CC50 (TK-10; [2]): > 100 µM
TGI (TK-10; read-out: pTGI (converted)): 63.1 µM
GI50 (A549): 33.1 µM
LC50 (A549): > 100 µM
TGI (A549; read-out: pTGI (converted)): > 100 µM
GI50 (SF-295): 14.1 µM
LC50 (50% net cell kill) (SF-295): 87.1 µM
TGI (SF-295; read-out: pTGI (converted)): 35.5 µM
GI50 (HCT-116): 3.09 µM
LC50 (concentration causing 50% net cell death) (HCT-116): 72.4 µM
TGI (HCT-116; read-out: pTGI (converted)): 11.2 µM
GI50 (CAKI-1): 15.8 µM
CC50 (CAKI-1; [2]): > 100 µM
TGI (CAKI-1; read-out: pTGI (converted)): > 100 µM
GI50 (OVCAR-8): 2.82 µM
CC50 (OVCAR-8; [2]): > 100 µM
TGI (OVCAR-8; read-out: pTGI (converted)): 8.13 µM
GI50 (PC-3): 3.02 µM
CC50 (PC-3; [2]): > 100 µM
TGI (PC-3; read-out: pTGI (converted)): 14.5 µM
GI50 (M14): 10 µM
CC50 (M14; [2]): > 100 µM
TGI (M14; read-out: pTGI (converted)): 49 µM
GI50 (SF-268): 5.37 µM
LC50 (SF-268): > 100 µM
TGI (SF-268; read-out: pTGI (converted)): > 100 µM
GI50 [1]: 8.51 µM
CC50 [1, 2]: > 100 µM
TGI ([1]; read-out: pTGI (converted)): > 100 µM
GI50 (SK-MEL-5): 12.9 µM
CC50 (SK-MEL-5; [2]): > 100 µM
TGI (SK-MEL-5; read-out: pTGI (converted)): 41.7 µM
GI50 (LOX IMVI): 4.47 µM
LC50 (LOX IMVI): > 100 µM
TGI (LOX IMVI; read-out: pTGI (converted)): 81.3 µM
GI50 (OVCAR-5): 5.89 µM
CC50 (OVCAR-5; [2]): > 100 µM
TGI (OVCAR-5; read-out: pTGI (converted)): 29.5 µM
GI50 (COLO 205): 2.4 µM
LC50 (50% net cell kill) (COLO 205): > 100 µM
TGI (COLO 205; read-out: pTGI (converted)): 6.03 µM
GI50 (MDA-MB-435): 2.14 µM
TGI (MDA-MB-435; read-out: pTGI (converted)): 4.27 µM
GI50 (786-0): 12.6 µM
CC50 (786-0; [2]): > 100 µM
TGI (786-0; read-out: pTGI (converted)): 44.7 µM
GI50 (SK-MEL-28): 1.78 µM
CC50 (SK-MEL-28; [2]): > 100 µM
TGI (SK-MEL-28; read-out: pTGI (converted)): 8.71 µM
GI50 (U-251): 5.13 µM
LC50 (50% net cell kill) (U-251): > 100 µM
TGI (U-251; read-out: pTGI (converted)): > 100 µM
GI50 (RXF 393): 6.03 µM
CC50 (RXF 393; [2]): > 100 µM
TGI (RXF 393; read-out: pTGI (converted)): 58.9 µM
GI50 (SW-620): 4.47 µM
CC50 (SW-620; [2]): > 100 µM
TGI (SW-620; read-out: pTGI (converted)): > 100 µM
growth at 100 µM (MCF7): -72%
GI50 (MDA-MB-231): 2.09 µM
CC50 (MDA-MB-231; [2]): > 100 µM
TGI (MDA-MB-231; read-out: pTGI (converted)): 6.03 µM
GI50 (NCI/ADR-RES): 5.5 µM
CC50 (NCI/ADR-RES; [2]): > 100 µM
TGI (NCI/ADR-RES; read-out: pTGI (converted)): 33.1 µM
GI50 (NCI-H322M): 44.7 µM
LC50 (NCI-H322M): > 100 µM
TGI (NCI-H322M; read-out: pTGI (converted)): > 100 µM
